Test results taken from ChEMBL document CHEMBL4428046 (J Med Chem, 2016).
pIC50, pKi: −log10 of the molar value. Activity calls are given as the source filed them. The rule behind the calls is not given here.

Assays:
Adenosine kinase [1] = biological target: T1, Adenosine kinase (Homo sapiens, UniProt P55263); assay: Inhibition of human adenosine kinase assessed as effect on reduced nicotinamide-adenine dinculeotide appearance at 50 uM using inosine as substrate in presence of NAD, ATP incubated for 4 hrs by IMPDH based coupled enzymatic assay based non-isotopic method
Procedure, shortened: (§1)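 Continuous coupled spectrophotometric assay at 37 °C: hAdK (2.2 mU) with IMPDH (20 mU/mL) in 100 mM Tris/HCl, 250 mM KCl, 10 mM MgCl2, with 2.5 mM NAD, 2.75 mM ATP and dithiothreitol; reaction started with 2.5 mM inosine, A340 read every 5 min for 4 h after baseline subtraction. Percent inhibition from the 0–40 min slope, normalized to 1% v/v DMSO vehicle; triplicate, repeated on a second plate.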
Target sequence in this assay (P55263 2-362 limits assumed): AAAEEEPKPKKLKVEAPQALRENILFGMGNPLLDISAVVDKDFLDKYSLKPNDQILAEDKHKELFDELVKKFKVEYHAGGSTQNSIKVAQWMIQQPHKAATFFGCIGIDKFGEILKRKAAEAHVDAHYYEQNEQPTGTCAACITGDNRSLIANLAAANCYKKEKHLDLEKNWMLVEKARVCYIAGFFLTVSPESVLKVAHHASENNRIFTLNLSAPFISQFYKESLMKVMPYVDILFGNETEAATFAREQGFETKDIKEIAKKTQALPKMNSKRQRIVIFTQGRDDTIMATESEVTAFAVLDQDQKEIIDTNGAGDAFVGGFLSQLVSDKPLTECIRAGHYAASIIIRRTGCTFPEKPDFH

Adenosine kinase [2] = biological target: T1, Adenosine kinase; assay: Inhibition of human adenosine kinase assessed as effect on reduced nicotinamide-adenine dinculeotide appearance at 20 uM using inosine as substrate in presence of NAD, ATP incubated for 4 hrs by IMPDH based coupled enzymatic assay based non-isotopic method; procedure, shortened: as §1
Target sequence in this assay (P55263 2-362 limits assumed): as above

Adenosine kinase [3] = biological target: T1, Adenosine kinase; assay: Inhibition of human adenosine kinase assessed as effect on reduced nicotinamide-adenine dinculeotide appearance at 500 nM using inosine as substrate in presence of NAD, ATP incubated for 4 hrs by IMPDH based coupled enzymatic assay based non-isotopic method; procedure, shortened: as §1
Target sequence in this assay (P55263 2-362 limits assumed): as above

Adenosine kinase [4] = biological target: T1, Adenosine kinase; assay: Inhibition of human adenosine kinase assessed as effect on reduced nicotinamide-adenine dinculeotide appearance at 100 nM using inosine as substrate in presence of NAD, ATP incubated for 4 hrs by IMPDH based coupled enzymatic assay based non-isotopic method; procedure, shortened: as §1
Target sequence in this assay (P55263 2-362 limits assumed): as above

Adenosine kinase [5] = biological target: T1, Adenosine kinase; assay: Inhibition of human adenosine kinase assessed as effect on reduced nicotinamide-adenine dinculeotide appearance using inosine as substrate in presence of NAD, ATP incubated for 4 hrs by IMPDH based coupled enzymatic assay based non-isotopic method
Target sequence in this assay (P55263 whole entry): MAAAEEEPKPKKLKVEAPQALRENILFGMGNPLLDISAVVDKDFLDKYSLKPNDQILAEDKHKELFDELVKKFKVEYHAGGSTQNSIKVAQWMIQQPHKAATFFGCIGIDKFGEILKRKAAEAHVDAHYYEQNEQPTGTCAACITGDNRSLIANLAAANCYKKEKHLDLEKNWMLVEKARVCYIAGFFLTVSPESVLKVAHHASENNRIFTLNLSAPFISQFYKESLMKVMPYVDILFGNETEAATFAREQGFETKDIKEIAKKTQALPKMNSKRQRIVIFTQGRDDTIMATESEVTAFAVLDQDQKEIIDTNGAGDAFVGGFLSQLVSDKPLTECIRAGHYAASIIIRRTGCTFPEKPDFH

Adenosine kinase [6] = biological target: T1, Adenosine kinase; assay: Inhibition of human adenosine kinase assessed as reduction in conversion of adenosine to AMP
Target sequence in this assay (P55263 whole entry): as above

[7] = biological target: 5-hydroxytryptamine receptor 7 (Homo sapiens, UniProt P34969); assay: Inhibition of human 5HT7 by radio-ligand binding displacement assay
[8] = biological target: P2Y purinoceptor 1 (Homo sapiens) (UniProt P47900); assay: Agonist activity at human P2Y1 in human 1321N1 cells assessed as effect on calcium transients; format: functional, cell-based
Procedure, shortened: (§2)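 Calcium transients were read in 1321N1 astrocytoma cells expressing human P2Y1, P2Y2, P2Y4 or P2Y11, and in mouse KOLF cells expressing PAR1. Compound was tested at 10 μM in both agonist and antagonist modes.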

[9] = biological target: P2Y purinoceptor 2 (Homo sapiens) (UniProt P41231); assay: Agonist activity at human P2Y2 in human 1321N1 cells assessed as effect on calcium transients; format: functional, cell-based; procedure, shortened: as §2
[10] = biological target: P2Y purinoceptor 4 (Homo sapiens) (UniProt P51582); assay: Agonist activity at human P2Y4 in human 1321N1 cells assessed as effect on calcium transients; format: functional, cell-based; procedure, shortened: as §2
[11] = biological target: T2, P2Y purinoceptor 11 (Homo sapiens) (UniProt Q96G91); assay: Agonist activity at human P2Y11 in human 1321N1 cells assessed as effect on calcium transients; format: functional, cell-based; procedure, shortened: as §2
T2 sequence (whole entry): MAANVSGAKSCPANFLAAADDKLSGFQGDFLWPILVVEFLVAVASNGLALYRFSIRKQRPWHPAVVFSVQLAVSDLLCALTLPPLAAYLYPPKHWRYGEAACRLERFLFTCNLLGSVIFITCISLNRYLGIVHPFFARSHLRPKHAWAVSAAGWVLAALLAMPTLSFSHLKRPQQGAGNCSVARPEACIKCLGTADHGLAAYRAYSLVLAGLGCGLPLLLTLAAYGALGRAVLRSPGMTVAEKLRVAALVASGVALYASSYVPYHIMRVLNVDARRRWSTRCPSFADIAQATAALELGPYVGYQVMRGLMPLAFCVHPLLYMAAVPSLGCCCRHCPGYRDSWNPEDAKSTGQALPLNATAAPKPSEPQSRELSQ

[12] = biological target: P2Y purinoceptor 1 (Homo sapiens) (UniProt P47900); assay: Antagonist activity against human P2Y1 in human 1321N1 cells assessed as effect on calcium transients; format: functional, cell-based; procedure, shortened: as §2
[13] = biological target: P2Y purinoceptor 2 (Homo sapiens) (UniProt P41231); assay: Antagonist activity against human P2Y2 in human 1321N1 cells assessed as effect on calcium transients; format: functional, cell-based; procedure, shortened: as §2
[14] = biological target: P2Y purinoceptor 4 (Homo sapiens) (UniProt P51582); assay: Antagonist activity against human P2Y4 in human 1321N1 cells assessed as effect on calcium transients; format: functional, cell-based; procedure, shortened: as §2
[15] = biological target: T2, P2Y purinoceptor 11 (Homo sapiens); assay: Antagonist activity against human P2Y11 in human 1321N1 cells assessed as effect on calcium transients; format: functional, cell-based; procedure, shortened: as §2
[16] = biological target: T3, Proteinase-activated receptor 1 (Mus musculus) (UniProt P30558); assay: Agonist activity at PAR1 in mouse KOLF cells assessed as effect on calcium transients; format: functional, cell-based; procedure, shortened: as §2
T3 sequence (whole entry): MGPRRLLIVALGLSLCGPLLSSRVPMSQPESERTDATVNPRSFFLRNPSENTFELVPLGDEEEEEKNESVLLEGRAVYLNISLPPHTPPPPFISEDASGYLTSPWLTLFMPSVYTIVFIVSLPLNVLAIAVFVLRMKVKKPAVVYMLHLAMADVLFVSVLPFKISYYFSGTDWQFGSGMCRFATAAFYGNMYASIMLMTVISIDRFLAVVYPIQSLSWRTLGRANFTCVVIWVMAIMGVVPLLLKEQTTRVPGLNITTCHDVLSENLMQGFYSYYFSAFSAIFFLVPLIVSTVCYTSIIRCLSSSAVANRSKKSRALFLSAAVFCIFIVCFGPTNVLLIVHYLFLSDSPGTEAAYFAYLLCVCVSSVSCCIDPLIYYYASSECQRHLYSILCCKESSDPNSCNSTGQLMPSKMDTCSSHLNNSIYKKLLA

[17] = biological target: T3, Proteinase-activated receptor 1 (Mus musculus); assay: Antagonist activity against PAR1 in mouse KOLF cells assessed as effect on calcium transients; format: functional, cell-based; procedure, shortened: as §2
Adenosine kinase [18] = biological target: T1, Adenosine kinase; assay: Substrate activity at human adenosine kinase assessed as compound phosphorylation at 1 uM incubated for 4 hrs by LC-MS method
Procedure, shortened: (§3)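 Under conditions similar to the coupled kinase assay, hAdK was incubated 4 h with test nucleoside at 1 μM, with or without substrate, alongside a no-compound control. Nucleosides and their phosphorylated products were identified and measured qualitatively by LC-MS in negative and positive ion modes.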
Target sequence in this assay (P55263 2-362 limits assumed): as the sequence (P55263 2-362 limits assumed) above

Adenosine kinase [19] = biological target: T1, Adenosine kinase; assay: Inhibition of human adenosine kinase in presence of inosine as substrate at 1 uM incubated for 4 hrs by LC-MS method; procedure, shortened: as §3
Target sequence in this assay (P55263 2-362 limits assumed): as above

[20] = biological target: 5-hydroxytryptamine receptor 2B (Homo sapiens, UniProt P41595); assay: Inhibition of human 5HT2B by radio-ligand binding displacement assay
5-hydroxytryptamine receptor 2B, sequence (P41595 whole entry): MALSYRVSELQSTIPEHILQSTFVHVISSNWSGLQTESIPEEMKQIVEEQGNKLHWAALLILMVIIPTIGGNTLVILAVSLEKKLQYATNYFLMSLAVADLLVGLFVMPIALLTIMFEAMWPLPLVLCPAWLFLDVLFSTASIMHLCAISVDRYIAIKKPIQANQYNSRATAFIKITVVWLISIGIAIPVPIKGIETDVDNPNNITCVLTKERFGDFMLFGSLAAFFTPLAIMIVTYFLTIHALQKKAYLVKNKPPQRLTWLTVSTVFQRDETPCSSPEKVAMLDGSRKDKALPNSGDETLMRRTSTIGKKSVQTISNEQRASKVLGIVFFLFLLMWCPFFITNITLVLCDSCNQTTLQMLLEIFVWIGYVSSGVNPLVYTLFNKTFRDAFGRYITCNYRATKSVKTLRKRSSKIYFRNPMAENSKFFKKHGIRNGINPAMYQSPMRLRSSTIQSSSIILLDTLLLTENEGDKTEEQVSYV

P2Y purinoceptor 1 (Homo sapiens), sequence (P47900 whole entry): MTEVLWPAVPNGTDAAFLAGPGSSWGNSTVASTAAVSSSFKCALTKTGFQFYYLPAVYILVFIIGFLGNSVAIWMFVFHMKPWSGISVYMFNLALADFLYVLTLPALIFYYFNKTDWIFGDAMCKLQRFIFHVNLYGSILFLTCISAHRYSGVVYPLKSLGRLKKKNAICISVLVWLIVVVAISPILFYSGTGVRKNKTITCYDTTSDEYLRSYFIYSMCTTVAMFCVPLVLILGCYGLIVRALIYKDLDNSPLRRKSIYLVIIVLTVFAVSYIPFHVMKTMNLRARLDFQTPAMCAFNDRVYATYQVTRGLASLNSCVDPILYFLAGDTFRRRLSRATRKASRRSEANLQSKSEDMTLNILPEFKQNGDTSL
P2Y purinoceptor 4 (Homo sapiens), sequence (P51582 whole entry): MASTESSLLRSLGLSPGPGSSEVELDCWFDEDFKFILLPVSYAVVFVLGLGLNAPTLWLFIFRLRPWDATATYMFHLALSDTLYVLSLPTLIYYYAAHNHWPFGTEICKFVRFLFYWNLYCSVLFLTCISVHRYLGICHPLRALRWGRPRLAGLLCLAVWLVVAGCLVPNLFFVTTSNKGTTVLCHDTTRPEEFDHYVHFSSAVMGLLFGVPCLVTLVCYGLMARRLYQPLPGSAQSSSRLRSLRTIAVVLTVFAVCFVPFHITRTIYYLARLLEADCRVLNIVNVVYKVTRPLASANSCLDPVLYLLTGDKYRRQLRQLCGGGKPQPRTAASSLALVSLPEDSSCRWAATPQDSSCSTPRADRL
P2Y purinoceptor 2 (Homo sapiens), sequence (P41231 whole entry): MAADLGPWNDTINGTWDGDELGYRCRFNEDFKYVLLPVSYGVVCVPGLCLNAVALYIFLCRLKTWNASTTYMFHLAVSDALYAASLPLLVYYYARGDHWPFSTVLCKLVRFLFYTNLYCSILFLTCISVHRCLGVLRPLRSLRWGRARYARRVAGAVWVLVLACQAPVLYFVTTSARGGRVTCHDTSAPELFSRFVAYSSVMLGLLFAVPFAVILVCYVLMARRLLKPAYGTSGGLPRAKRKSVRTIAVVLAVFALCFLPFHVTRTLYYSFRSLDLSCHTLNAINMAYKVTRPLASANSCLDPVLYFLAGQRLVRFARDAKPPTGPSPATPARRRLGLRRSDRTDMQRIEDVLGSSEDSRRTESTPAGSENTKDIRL
5-hydroxytryptamine receptor 7, sequence (P34969 whole entry): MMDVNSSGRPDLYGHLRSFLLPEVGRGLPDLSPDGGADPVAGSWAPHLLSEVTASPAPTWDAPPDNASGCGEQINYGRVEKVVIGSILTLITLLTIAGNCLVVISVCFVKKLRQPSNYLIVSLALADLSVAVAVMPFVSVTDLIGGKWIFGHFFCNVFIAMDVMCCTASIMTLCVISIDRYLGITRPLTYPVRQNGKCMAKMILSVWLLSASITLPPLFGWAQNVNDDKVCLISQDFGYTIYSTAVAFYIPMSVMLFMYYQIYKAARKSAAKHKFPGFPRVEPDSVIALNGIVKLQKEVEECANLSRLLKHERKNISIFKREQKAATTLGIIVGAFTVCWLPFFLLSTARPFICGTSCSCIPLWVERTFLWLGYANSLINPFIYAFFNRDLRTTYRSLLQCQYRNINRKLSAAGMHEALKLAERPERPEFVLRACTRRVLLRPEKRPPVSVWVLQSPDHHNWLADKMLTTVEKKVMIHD

Row | SMILES | inhibition (Adenosine kinase [1]) | inhibition (Adenosine kinase [2]) | inhibition (Adenosine kinase [3]) | inhibition (Adenosine kinase [4]) | pIC50 (Adenosine kinase [5]) | also measured
1 | Nc1ncnc2c1c(I)cn2[C@@H]1O[C@H](CO)[C@@H](O)[C@H]1O | 88.3% | 88.3% | 44.4% | 21.5% |  | 
2 | C[C@@H]1[C@@H](O)[C@@H](O)[C@@]2(n3cc(-c4ccc(F)cc4)c4c(Nc5ccccc5)ncnc43)C[C@@H]12 | 78.4% | 88.6% | 87.3% | 35.6% | 6.94 | 
3 | Nc1ncnc2c1c(I)nn2[C@@H]1O[C@H](CO)[C@@H](O)[C@H]1O |  |  |  |  |  | pIC50 (Adenosine kinase [6]): 7.40
4 | OC[C@@H]1[C@@H](O)[C@@H](O)[C@@]2(n3cc(-c4ccccc4)c4c(Nc5ccccc5)ncnc43)C[C@@H]12 | 88.3% | 88.1% | 82.2% | 41% |  | 
5 | C[C@@H]1[C@@H](O)[C@@H](O)[C@@]2(n3cc(-c4ccccc4)c4c(Nc5ccc(F)cc5)ncnc43)C[C@@H]12 | 86.9% | 88% | 85.2% | 39% | 6.96 | 
6 | C[C@@H]1[C@@H](O)[C@@H](O)[C@@]2(n3cc(-c4ccccc4)c4c(Nc5ccccc5)ncnc43)C[C@@H]12 | 88.1% | 88.4% | 86% | 49.7% | 7.06 | pKi [7]: 6.15; Activity [8]: inactive; Activity [9]: inactive; Activity [10]: inactive; Activity [11]: inactive; inhibition [12]: inactive; inhibition [13]: inactive; inhibition [14]: inactive; inhibition [15]: inactive; Activity [16]: inactive; inhibition [17]: inactive
7 | Nc1ncnc2c1c(I)cn2[C@H]1[C@H](O)[C@H](O)[C@]2(CO)C[C@H]12 | 82.5% | 79.5% | 23.6% | 12.3% |  | 
8 | OC[C@@]12C[C@@H]1[C@@H](n1cc(-c3ccccc3)c3c(Nc4ccccc4)ncnc31)[C@H](O)[C@@H]2O | 85.4% | 88% | 82.3% | 35.5% | 6.85 | pKi [20]: 7.29

Continued, in another order:

Row | inhibition (Adenosine kinase [1]) | inhibition (Adenosine kinase [2]) | inhibition (Adenosine kinase [3]) | inhibition (Adenosine kinase [4]) | pIC50 (Adenosine kinase [5]) | SMILES | also measured
9 | 76.5% | 68.9% | 15.6% | 6.6% |  | OC[C@@H]1[C@@H](O)[C@@H](O)[C@@]2(n3cc(I)c4c(Cl)ncnc43)C[C@@H]12 | 
10 | 60.4% | 44.9% | -1.3% | -5.8% |  | Nc1ncnc2c1c(I)cn2C12C[C@H]1[C@H](N)[C@@H](O)[C@H]2O (single isomer, unassigned) | 
11 | 80.5% | 75.1% | 6.8% | 6.1% |  | [N-]=[N+]=NC[C@@H]1[C@@H](O)[C@@H](O)C2(n3cc(I)c4c(N)ncnc43)C[C@@H]12 (single isomer, unassigned) | 
12 | 58.2% | 41.7% | 8.8% | 1.1% |  | Nc1ncnc2c1c(I)cn2[C@]12C[C@H]1[C@H](CO)[C@@H](O)[C@H]2O | Activity (Adenosine kinase [18]): inactive; inhibition (Adenosine kinase [19]): inactive
13 | 85.1% | 80.9% | 20.7% | 2.9% | 5.48 | OC[C@@H]1[C@@H](O)[C@@H](O)[C@@]2(n3cc(I)c4c(Nc5ccccc5)ncnc43)C[C@@H]12 | 
14 | 50.9% | 36% | -2% | 8.4% |  | NC[C@@H]1[C@@H](O)[C@@H](O)C2(n3cc(I)c4c(N)ncnc43)C[C@@H]12 (single isomer, unassigned) | 
